The full list was thinned out, with hits kept by preference.
Lipid droplet: inhibitors of hepatocyte lipid droplet formation, primary screen, imaging, high-throughput imaging, BODIPY stain; AML12 mouse hepatocytes, oleate lipid droplets; inhibition, % at 6.5 µM; hit rate 0.4% among 240,000; AID 1656, 2009;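 active = lipid droplet intensity inhibited by at least 50%, with more than 500 cells counted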
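System: AML12 hepatocytes (mouse). Probe or stimulus: oleic acid at 100 µM to induce lipid droplet formation. Times: overnight treatment with compound plus oleate. Detection: Image-based BODIPY and DAPI two-channel analysis. Evaluation: percent inhibition of filter-corrected integrated lipid droplet intensity per well.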
Lmaj promast: Leishmania major promastigote growth inhibition, primary screen; Leishmania major promastigotes, resazurin fluorescence viability; inhibition, % at 10 µM; hit rate 9% among 200,000; AID 1063, 2008; in the data active = inhibition above about 50%;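 also: promastigotes grown with compound for 44 hours at 28 °C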
DTT redox prof: compounds producing H2O2 with reducing agent – biochemical, NIH compound library profiling, artefact control for MLSCN library redox annotation, primary screen | DTT-dependent redox cycling H2O2, phenol red/HRP absorbance; 100% = 100 µM peroxide control, 0% = buffer | activation, % at 10 µM | hit rate 0.03% among 200,000 | AID 878, 2007;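 active = activation of at least 50% relative to the plate's high and low controls in the primary single-dose screen; inactive = activation below 50%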;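 also: compound incubated with DTT at 0.8 mM final as the reducing agent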
T cruzi inh: inhibitors of intracellular T. cruzi growth, primary screen, luminescence, NIH3T3 host cells | T. cruzi beta-gal in NIH3T3, 90 h | inhibition, % (concentration not given with the values) | hit rate 1.4% among 300,000;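 active = mean inhibition across valid replicates above about 55%, limit read from the data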;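 also: signal also drops with host cell toxicity which is not excluded here; 0% = plate median of DMSO wells and 100% = zero luminescence signal; higher percent means less beta-gal luminescence so fewer parasites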
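System – NIH/3T3 host cells with β-galactosidase reporter T. cruzi · Doses – single 50 nL compound addition per well in DMSO · Reagent – 5000 T. cruzi trypomastigotes/well · Medium – Low-serum DMEM with 2% FBS · Timing – ≥90 h infection period, 3 h prior cell attachment · Evaluation – parasite load inhibition, % · Technique – GalScreen luminescence, 60 min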
MPTP block: mitochondrial permeability transition pore inhibitors, primary screen, biochemical, isolated mouse mitochondria, absorbance. AID 602449, 2012. hit rate 1.4% among 360,000. Ca2+ swelling absorbance, 30 min. inhibition, % at 10 µM;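 active = inhibition of 50% or more, scaled per plate between neutral and stimulator controls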;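 also: 0% = DMSO wells given calcium and 100% = 1 mM EGTA wells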
Rh123 counter: fluorescence retest of MPTP screen hits in isolated mitochondria, single concentration; inhibition, % at 10 µM; shares compounds with MPTP block; membrane potential, Rhodamine 123 fluorescence; hit rate 78% among 5,000; in the data active = inhibition above about 22%;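 also: 0% = DMSO vehicle and 100% = positive control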
MPTP swell DR: mitochondrial permeability transition pore inhibitors, dose response, biochemical, absorbance, uHTS hits. shares compounds with MPTP block. isolated mitochondria swelling. IC50, µM. hit rate 58% among 780. AID 651561, 2012; in the data active = IC50 below about 20 µM
MPTP cs DR: fluorescent counter-screen in isolated mitochondria, dose response, counter-screen for MPTP inhibitor project, biochemical, fluorescence, uHTS hits; shares compounds with MPTP block; isolated mitochondria counterscreen, fluorescence read-out; IC50, µM; hit rate 49% among 780; AID 651564, 2012; in the data active = IC50 below about 80 µM
* hit, by the source's call; ? = inconclusive; nt = not tested or not shown.

SMILES | Lipid droplet | Lmaj promast | DTT redox prof | T cruzi inh | MPTP block | Rh123 counter | others
Cc1nn(-c2ccccc2)c(C)c1NC(=O)COC(=O)CCc1ccccc1 | -2 | nt | nt | 7 | 0 | nt
CC(C)(C)c1nc(NC(=O)Nc2ccccc2)sc1Br | -12 | -4 | 0 | 57* | 94* | 80*
Cc1onc(-c2c(Cl)cccc2Cl)c1C(=O)N1CCN(c2ccc(F)cc2)CC1 | 2 | nt | nt | 14 | 0 | nt
CC(C)(C)NC(=O)C(c1ccc(F)cc1)N(Cc1ccco1)C(=O)c1csnn1 (stereo not drawn) | nt | 3 | 0 | 3 | 1 | nt
CC(NC(=O)Nc1nnc(C(F)(F)F)s1)(C(F)(F)F)C(F)(F)F | nt | 43 | 0 | 45 | 94* | 110*
O=C(N/N=C/c1cccc(O)c1)c1csc2ccccc12 | 3 | 69* | 0 | -11 | 108* | 2 | MPTP swell DR=1.1*;MPTP cs DR=>80
COCCCn1c(=O)c2ccccc2n(CC(=O)N2CCCc3ccccc32)c1=O | -17 | nt | nt | 4 | -1 | nt
O=S(=O)(Nc1ccc(O)c(Sc2nc3ccccc3s2)c1)c1ccc(F)cc1 | 4 | 35 | -1 | 8 | 78* | 55*
COC(=O)c1[nH]c2cc(C)ccc2c1NC(=O)CN1CCN(c2ccccc2OC)CC1 | 3 | 3 | 1 | 20 | -1 | nt
CCC(C(=O)Nc1cccc(C(=O)O)c1)c1ccccc1 (stereo not drawn) | 3 | -6 | 0 | -13 | -1 | nt
Cc1ccc(NC(=O)CSc2ncnc3ccccc23)cc1S(=O)(=O)N1CCCCCC1 | -11 | 14 | 0 | -6 | 62* | 81*
Cc1ccc(OCC(=O)c2cc(C)n(CC(F)(F)F)c2C)c([N+](=O)[O-])n1 | 4 | -3 | 0 | 9 | 0 | nt
CCOC(=O)N1CCN(C(=O)c2cc(Cl)c(Cl)cc2C(=O)O)CC1 | 6 | -6 | 2 | 0 | 55* | -6 | MPTP swell DR=>100;MPTP cs DR=>80
O=C1NCN(c2ccccc2)C12CCN(CCCC(c1ccc(F)cc1)c1ccc(F)cc1)CC2 | 1 | 101* | 0 | 44 | 100* | -25 | MPTP swell DR=7.3*;MPTP cs DR=31*
COc1ccc(-c2noc(CSc3nc(N)cc(=O)[nH]3)n2)cc1 | -8 | nt | nt | -4 | 74* | 45*
Cc1sc(NC(=O)c2ccco2)c(C(Nc2ccccn2)c2ccccc2)c1C (stereo not drawn) | ? | 41 | 1 | -10 | 1 | nt
Cc1cccc(CSC(Nc2ccc(F)cc2)=C(C#N)C#N)c1 | -45 | 25 | 0 | 0 | 97* | 93*
COc1ccc(C(=O)CC(=O)c2ccccc2O)cc1 | 10 | nt | nt | 3 | -3 | nt
N#C/C(=N\Nc1ccccc1Cl)C(=O)c1ccccc1 | nt | 0 | -4 | 0 | 91* | 102*
NC(=O)c1c(/N=C/c2cccs2)sc2c1CCCC2 | -17 | nt | nt | -2 | -1 | nt
CC(=O)c1cccc(NC(=S)NNC(=O)c2ccc(C)c([N+](=O)[O-])c2)c1 | 5 | -1 | 1 | 1 | -1 | nt
O=c1/c(=C/c2ccc(O)c([N+](=O)[O-])c2)sc2nc3ccccc3n12 | 8 | 12 | -2 | nt | 66* | 30*
O=C1C(NS(=O)(=O)c2ccc(Br)cc2)=C(N2CCCCC2)C(=O)c2ccccc21 | 19 | nt | nt | 22 | 1 | nt
CCCCCCCCCc1nc2sc3c(c2c(=O)n1NC(=O)c1ccccc1[N+](=O)[O-])CC(C)(C)OC3 | 19 | 34 | 0 | -2 | 87* | 63*
CC(=O)Nc1ccc(NC(=O)C(C)Sc2n[nH]c(-c3ccc(C)cc3)n2)cc1 (stereo not drawn) | nt | nt | nt | -6 | -1 | nt
SMILES | Lipid droplet | Lmaj promast | DTT redox prof | T cruzi inh | MPTP block | Rh123 counter | others
O=C(c1cnn2c(C(F)(F)F)cc(-c3ccccc3)nc12)N1CCOCC1 | nt | -5 | -1 | 9 | 0 | nt
O=C(Nc1cccnc1)Nc1cc(Cl)cc(Cl)c1 | 11 | 29 | 0 | 25 | 89* | 98*
O=C(CSc1ccc2ccccc2c1)Nc1ccncc1 | -2 | 12 | -2 | -5 | 84* | 86*
N=c1c(S(=O)(=O)c2ccccc2)cc2c(=O)n3ccccc3nc2n1C1CCCCC1 | nt | nt | nt | nt | -1 | nt
Cc1ccc(NS(=O)(=O)c2ccc(-n3cccn3)cc2)cc1C | -2 | nt | nt | -5 | 2 | nt
CCc1ccc(/C=C/C(=O)c2cc(Br)ccc(=O)c2O)cc1 | 1 | 11 | 1 | 33 | 4 | nt
COc1ccc(CNC(=O)c2cccc3c(-c4cccc(C(N)=O)c4)coc23)cc1OC | nt | nt | nt | nt | 86* | 83*
CCOc1ccc(CN(C)c2ccc(S(=O)(=O)N3CCN(C)CC3)cc2[N+](=O)[O-])cc1OC | nt | nt | nt | nt | 55* | 93*
O=C(NCc1ccco1)c1ccccc1NS(=O)(=O)c1ccc(Br)s1 | nt | -4 | 0 | -10 | 71* | 81*
CCCCCCc1cc2cc(C(=O)NCc3ccccc3)c(=N)oc2cc1O | 6 | -6 | 0 | -5 | 86* | 74*
Cn1c(=O)c(C#N)c(-c2ccc(F)cc2)c2cc(C(=O)c3cc(Cl)cc(Cl)c3O)cnc21 | -43 | nt | nt | -2 | 95* | 60*
Clc1ccc(COc2cccc(CNCc3ccncc3)c2)cc1 | nt | 94* | -2 | 70* | 68* | 85*
CCCNC(=O)N1CCN(Cc2ccco2)CC1 | -4 | -1 | 1 | -15 | -1 | nt
CC1CCC(C(C)C)C(OCC(O)CNC(C)c2ccccc2)C1 (stereo not drawn) | -15 | 77* | 1 | 20 | 77* | 25*
O=C(COC(=O)C1CC2C=CC1C2)Nc1cccc(S(=O)(=O)N2CCCCCC2)c1 (stereo not drawn) | 22 | 4 | 0 | -21 | 65* | 70*
CC1CC(C)CN(CCCNC(=O)c2ccc3c(c2)NC(=O)CS3)C1 (stereo not drawn) | 2 | nt | nt | 6 | 0 | nt
COc1ccc(S(=O)(=O)NC(=O)C2(C)CCN2C(=O)Cc2ccc(C(C)(C)C)cc2)cc1 (stereo not drawn) | nt | nt | nt | nt | 1 | nt
COCCNCC(=O)Nc1ccc(C)c(S(=O)(=O)N2CCCCC2)c1 | 16 | -3 | 0 | 1 | -2 | nt
Cc1ccc(OCCSCc2nnc(NC(=O)Nc3cccc(Cl)c3)s2)cc1 | 0 | 32 | 0 | 6 | 93* | 85*
CCC(Oc1ccccc1)C(=O)Nc1nnc(C)s1 (stereo not drawn) | 7 | -1 | 1 | -4 | -2 | nt
Cc1cc(/C=N/n2cnnc2)c(C)n1-c1ccc(OCc2ccc(F)cc2)cc1 | nt | 77* | 3 | 41 | 99* | 93*
OCCN1CCN(CC/C=C2/c3ccccc3Sc3ccc(Cl)cc32)CC1 | nt | nt | nt | nt | 94* | -21
O=C(NC1CCCCC1)C(c1cccc2ccccc12)n1c(=O)c(-c2ccco2)nc2ccccc21 (stereo not drawn) | nt | nt | nt | nt | -1 | nt
CC1(C)CSC(=NCc2ccccc2)N1C(=O)c1cccc([N+](=O)[O-])c1 | -51 | 4 | 0 | 1 | 1 | nt
